# Bioassay records as filed in PubChem.
# MDM2 E3 inh: blocks human Mdm2 ubiquitin ligase activity; Q00987; cell-based MDM2 ubiquitination luciferase reporter, 2 h; 0 = plate control, 100 = twice control, blank-subtracted; signal enhancement, % at 5 µM; 0.11% of 210,000 active; AID 1230;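 active means signal enhancement of 30% or more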;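 further: luminescence tracks abundance of the self-degrading MDM2-luciferase fusion protein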
#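 Assay system: mammalian cells stably expressing self-ubiquitinating, self-degrading MDM2 E3–luciferase fusion. Quantity: 2000 cells in each well. Medium: DMEM culture medium. Compound dosing: single-point 5 µM. Timing: cell settling 4 h, compound treatment 2 h, both 37 °C. Technique: luciferase luminescence. Read-out basis: percent signal gain over controls, blank-subtracted. Benchmarks: plate controls and plate blanks.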
# Hsp70 act: Hsp70 transcriptional activation, primary screen. HeLa Hsp70 promoter luciferase reporter, luminescence; scaled: vehicle 0, proteasome-inhibitor control 100%. activation, % at 10 µM. 0.04% of 200,000 active;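 active means activation above the mean across all tested compounds plus 3 SD, cutoff set per campaign, cut at about 5.5% in these data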;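 further: 100% = MG132 at 30 µM as the positive control and 0% = DMSO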
# Calpain2 inh: blocks pig calpain II enzyme activity; purified calpain II, fluorogenic peptide substrate, 30 min; inhibition, % at 16 µM; 0.37% of 220,000 active; AID 1236;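 active means inhibition above about 50%, limit read from the data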
# Pf gamet viab: P. falciparum stage V gametocyte viability inhibition. P. falciparum stage V gametocytes, ATP luminescence, 24 h. inhibition, % at 10.9 µM. 0.065% of 150,000 active;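 active means inhibition above the mean plus 3 SD of compounds within the control limits, set per campaign, cut at about 38% in these data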;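 further: 0% = DMSO wells and 100% = medium only without gametocytes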
# Wee1 degr inh: human Wee1 degradation inhibition, primary screen; reporter increase, % at 5 µM; P30291; 1.2% of 220,000 active; AID 1321; HeLa Luc-Wee1K328M stability, luciferase luminescence; 100% = proteasome inhibitor MG132 effect;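 active means activation above the mean of all tested compounds plus 3 SD, set per screening run, cut at about 8.8% in these data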;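 further: cells exposed to compound for 20 h before luminescence read; 0% = DMSO alone and 100% = MG132 at 30 µM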
# Target sequence (P30291 whole entry K328M): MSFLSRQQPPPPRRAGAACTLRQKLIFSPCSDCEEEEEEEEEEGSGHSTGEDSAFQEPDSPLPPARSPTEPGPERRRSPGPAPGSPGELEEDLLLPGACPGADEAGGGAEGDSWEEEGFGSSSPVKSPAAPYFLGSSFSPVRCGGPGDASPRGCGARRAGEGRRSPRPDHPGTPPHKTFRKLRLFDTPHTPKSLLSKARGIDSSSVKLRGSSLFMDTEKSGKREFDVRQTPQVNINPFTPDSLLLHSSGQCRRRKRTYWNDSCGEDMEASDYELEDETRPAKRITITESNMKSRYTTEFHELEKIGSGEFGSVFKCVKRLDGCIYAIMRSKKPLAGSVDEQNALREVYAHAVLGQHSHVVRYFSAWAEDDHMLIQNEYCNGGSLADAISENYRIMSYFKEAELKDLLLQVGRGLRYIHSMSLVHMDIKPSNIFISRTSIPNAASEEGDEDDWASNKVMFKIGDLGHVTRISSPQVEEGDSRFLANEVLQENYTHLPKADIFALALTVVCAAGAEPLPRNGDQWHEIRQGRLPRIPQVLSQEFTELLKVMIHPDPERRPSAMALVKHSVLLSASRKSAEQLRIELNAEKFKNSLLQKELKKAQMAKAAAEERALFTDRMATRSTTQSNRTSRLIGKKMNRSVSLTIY
# Wee1 stab conf: human Wee1 degradation inhibition, confirmation. shares compounds with Wee1 degr inh. HeLa Luc-Wee1K328M degradation, luminescence; vehicle 0%, proteasome-blocked wells 100%. activation, % at 5 µM. 4% of 1,100 active. AID 1410; in the data active means activation above about 8.9%
# * = called active by the depositor; i = inactive; nt = no result given. This is a sample that favours compounds with a hit; in the whole collection about 1.5% have one here.
SMILES,MDM2 E3 inh,Hsp70 act,Calpain2 inh,Pf gamet viab,Wee1 degr inh,Wee1 stab conf
CC(=O)Nc1cccc(/C(C)=N/NC(=O)c2cccc(S(=O)(=O)N3CCOCC3)c2)c1,-89,0,18,2,14*,-1
C#CCOCCOCCOCCNc1nc(N2CCN(C(=O)[C@H](CCC(=O)O)n3cc(C(N)CC(C)C)nn3)CC2)nc(N2CCN(C(=O)[C@H](CCC(=O)O)n3cc(C(N)CC(C)C)nn3)CC2)n1 (stereo not given in full),nt,0,20,nt,12*,-2
Fc1cccc(/C=N/Nc2nc3ccccc3[nH]2)c1,-3,0,26,4,11*,0
Cc1ccc2nc(NCc3ccccc3)[nH]c2c1,-15,0,-12,3,17*,29*
CCOc1ccc(/C=C/C(=O)c2ccccc2)cc1,-15,nt,-4,nt,6,nt
O=C1C2C3C=CC(C3)C2C(=O)N1c1ccc(-c2nc(-c3ccccc3)nc3ccccc23)cc1 (stereo not given),nt,nt,nt,-7,nt,nt
O=[N+]([O-])c1ccc(/C=C/c2ccncc2)cc1,nt,nt,-13,nt,18*,-1
NC(=S)N/N=C/c1ccc(Br)o1,-14,0,3,16,17*,2
CC(=O)c1ccc(NC(=S)N2C(C)CCCC2C)cc1 (stereo not given),-2,0,4,nt,0,nt
Cc1cc(C)n2c(nc3ccccc32)c1C(=O)NCc1ccccc1,-18,0,i,nt,0,nt
Cc1cc(Cl)ccc1NC(=S)Nc1ccccn1,-4,0,0,0,15*,12*
OCC1(CCc2ccccc2)CCN(Cc2cc(Cl)ccc2O)CC1,-12,0,8,nt,-2,nt
COc1cccc(NC(=O)C(NC2CCCC2)c2ccccc2)c1 (stereo not given),-1,1,2,nt,2,nt
Cn1c(SCC(=O)c2ccccc2)nnc1-c1cnccn1,-12,0,-26,nt,13*,-2
CC(C)N(C)Cc1nnnn1CC(=O)NCCc1cccc(C(F)(F)F)c1,nt,nt,nt,0,nt,nt
COC(=O)C(C)Oc1ccc(Cl)c(CN2OCC(C)(C)C2=O)c1 (stereo not given),nt,nt,nt,-5,nt,nt
O=c1cc(CO)oc2ccccc12,nt,nt,nt,4,nt,nt
COCCNC(=O)c1cc(-c2cccc(OC)c2)on1,-11,0,-7,11,5,nt
CC1=CC(c2ccccc2)n2nnnc2N1 (stereo not given),-3,nt,9,2,12*,4
COC(=O)c1ccccc1N=Nc1c(N)[nH][nH]c1=O,-24,nt,12,-13,18*,1
O=C(/C=C/c1ccco1)c1ccc(O)cc1,-18,0,31,nt,0,nt
C[C@@H]1CC[C@]2(O[C@H](CCO)C[C@H](O)[C@H]2O)O1,nt,nt,nt,-10,nt,nt
COc1cccc(-c2nc(CCl)cs2)c1,-14,0,6,2,0,nt
Cn1c(=NC(=O)c2ccccc2[N+](=O)[O-])sc2cccc(F)c21,-19,nt,25,4,17*,0
Cc1ccc(C(=O)CSc2nc3ccccc3c(=O)[nH]2)cc1,-17,0,-23,-16,21*,1
SMILES,MDM2 E3 inh,Hsp70 act,Calpain2 inh,Pf gamet viab,Wee1 degr inh,Wee1 stab conf
N#Cc1c(C(F)(F)F)cc(C2CC2)[nH]c1=O,-8,0,-499,nt,15*,1
COc1cccc(NC(=O)Nc2ccc3c(c2)nnn3C)c1,-10,0,22,-10,16*,0
COc1ccccc1C1=NOC(C)(c2sc(-c3ccc(Cl)cc3)nc2C)C1 (stereo not given),13,nt,4,nt,nt,nt
CCS(=O)(=O)N1CCN(c2ccc([N+](=O)[O-])c(NCC3CCCO3)c2)CC1 (stereo not given),-15,0,33,-38,12*,1
CCN1CCCC1CNCc1ccc(OCc2ccc(Cl)nc2)c(OC)c1 (stereo not given),-14,nt,14,13,15*,4
CCn1cc(C(=O)OCC(=O)N2C(C)CCCC2C)c(=O)c2ccc(C)nc21 (stereo not given),-8,0,4,1,11*,0
Cc1c(C(=O)N2CCc3ccccc32)oc2ccccc12,-17,0,0,nt,11*,0
CCCCN(C)CCCNC(=O)CS(=O)Cc1nc(-c2ccc(OC)c(OC)c2)oc1C (stereo not given),-2,0,-10,-9,13*,0
COc1ccc(-c2c(C3=CCCCC3)oc3ccc(-c4ccc5c(c4)OCO5)cc23)cn1,nt,nt,nt,-42,nt,nt
O=C(NCCCn1ccnc1)c1cc2ccccc2oc1=O,4,0,-16,7,13*,2
Cc1ccc(S(=O)(=O)C2(C(=O)Nc3ccc(Br)cc3)CC2)cc1,-5,0,18,nt,14*,2
CN1CCN(C(=O)CN(c2ccccc2)S(=O)(=O)N(C)C)CC1,nt,0,9,-13,11*,-1
Cc1cccc(-n2cc(-c3ccccc3)c3c(NN4CCOCC4)ncnc32)c1,-4,0,25,-21,24*,1
COCC(=O)Nc1c(C(=O)Nc2ccc3c(c2)OCCO3)oc2ccccc12,-2,0,20,-3,12*,7
Cc1ccc(-n2nnc3c(=O)n(CC(=O)N4CCOCC4)cnc32)cc1,-8,0,-37,nt,12*,0
Cc1ccc2cc([N+](=O)[O-])ccc2n1,-4,nt,-11,1,5,nt
CC1CCCN(Cc2cnc(Cl)s2)C1 (stereo not given),-16,0,40,16,-1,nt
COc1ccc(C2=NN(S(=O)(=O)c3ccccc3)C(c3ccccc3)C2)cc1 (stereo not given),-11,nt,-1,-4,11*,2
O=C1OCC2=C1C(c1ccc(Cl)cc1)CC(=O)N2c1ccc(F)cc1 (stereo not given),11,0,-5,-8,14*,2
O=C(c1ccc(Br)o1)N1CCCc2ccccc21,11,0,4,-3,4,nt
CCCC1=NN(C(=O)C(=O)Nc2ccc(Br)cc2)C(O)(C(F)(F)F)C1 (stereo not given),-7,0,34,18,2,nt
COc1ccccc1C1CC(=O)Nc2cc(C)c(C)cc21 (stereo not given),nt,nt,nt,-8,nt,nt
CCC(C)NC(=S)NNC(=O)c1ccc(C(C)(C)C)cc1 (stereo not given),-1,0,15,nt,5,nt
CCCC(=O)N1CCN(c2ccc(NC(=O)C(C)(C)C)cc2Cl)CC1,-5,0,-4,-3,-1,nt
CC(C)[C@H](NC(=O)c1ccco1)C(=O)OCC(=O)N1CCc2ccccc21,2,0,5,nt,1,nt
CC(=O)c1cn(C2OC(CO)C3OC(C)(C)OC32)c(=O)n(C)c1=O (stereo not given),nt,nt,nt,-12,nt,nt
Cc1cccc(N(CC(=O)N/N=C/c2cc([N+](=O)[O-])ccc2Cl)S(C)(=O)=O)c1C,-10,0,-12,nt,3,nt
O=C1OCc2ccc(NC(=O)C3CC3)cc21,-9,0,-8,9,-1,nt
CCN(CC)CCSc1nc2ccccc2c(=S)n1-c1ccccc1,-66,0,-3,-14,13*,0
